The record followed here is ChEMBL document CHEMBL1123780, “2'-Fluorinated arabinonucleosides of 5-(2-haloalkyl)uracil: synthesis and antiviral activity” (1987).

Test [1] deals with Vero. Nature of the test: Antiviral activity against HSV-1 (Brand) in Vero cells. In kind it is functional. Particulars: Chlorocebus sabaeus. Summed up: (§1)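 CPE inhibition: serial 3-fold compound dilutions in E-MEM, then virus and cell suspension (E-MEM plus 15% fetal calf serum) added together. Cell input set for a confluent monolayer in 1-2 days, virus input for 90-100% CPE in infected controls at 3 days. Plates then fixed and stained, and CPE estimated against infected untreated controls. Uninfected compound-treated cells included.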

The test system of test [2] is Vero. Nature of the test: Proliferation of Vero cells by propagation on day 4 by measuring optical density (absorbance) at 330 ug/mL. In kind it is functional, Chlorocebus sabaeus. The procedure, abridged: (§2)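 Cells were suspended in medium with compound and seeded at low density in 24-well dishes (Vero 5×10^4, HEp-2 1×10^5 cells/well), four wells per condition, and grown 4 days. Cells were stained with 0.01% neutral red in PBS for 2 h at 37 °C, washed, dried, and dissolved in ethanol/0.1 M NaH₂PO₄ (1:1). OD was read at 546 nm, taken as proportional to cell number.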

In test [3] the test system is HEp-2. As to the kind of experiment: Proliferation of Hep-2 cells by propagation on day 4 by measuring optical density (absorbance) at 330 ug/mL. In kind it is functional, Homo sapiens. Summed up:
as §2

Test [4] relates to HEp-2. Nature of the test: Antiviral activity against HSV-1 (Brand) in human epithelial (Hep-2) cells. The test is classed as functional. Summed up:
as §1

Test [5] has as its system Vero. As to the kind of experiment: Antiviral activity against HSV-2 (K979) in Vero cells. The test is classed as functional. Particulars: Chlorocebus sabaeus. The procedure, abridged:
as §1

The nature of test [6]: Antiviral activity against HSV-1 (KOS) in Primary Rabbit Kidney (PRK) cells. The test is classed as functional. Particulars: Oryctolagus cuniculus.
Test [7] relates to HEp-2. As to the kind of experiment: Antiviral activity against HSV-2 (K979) in human epithelial (Hep-2) cells. The test is classed as functional. The procedure, abridged: as §1
Test [8] relates to Vero. Nature of the test: Proliferation of Vero cells by propagation on day 4 by measuring optical density (absorbance) at 30 ug/mL. The test is classed as functional, Chlorocebus sabaeus. The procedure, abridged:
as §2

Test [9] is described as follows: Antiviral activity against HSV-2 (G) in Primary Rabbit Kidney (PRK) cells. Particulars: Oryctolagus cuniculus. In kind it is functional.
The subject of test [10] is HEp-2. Nature of the test: Proliferation of Hep-2 cells by propagation on day 4 by measuring optical density (absorbance) at 100 ug/mL. In kind it is functional, Homo sapiens. The procedure, abridged:
as §2

Test [11] in a line: Antiviral activity against VZV (Ellen) in human lung fibroblast (HLF-1) cells. The test is classed as functional.
Test [12] concerns Vero. As to the kind of experiment: Proliferation of Vero cells by propagation on day 4 by measuring optical density (absorbance) at 100 ug/mL. In kind it is functional, Chlorocebus sabaeus. Summed up: as §2
In test [13] the test system is HEp-2. Nature of the test: Proliferation of Hep-2 cells by propagation on day 4 by measuring optical density (absorbance) at 30 ug/mL. The test is classed as functional, Homo sapiens. The procedure, abridged: as §2

Converted amounts (≈) assume the structure as drawn.

Take `O=c1[nH]c(=O)n([C@H]2C[C@H](O)[C@@H](CO)O2)cc1CCF`: the MIC in the test on Vero [1] was 0.1 µg/mL (≈ 0.365 µM); with HEp-2 [4], 0.03 µg/mL (≈ 0.109 µM); in the test on Vero [5], 3 µg/mL (≈ 10.9 µM); in test [6], 0.58 µg/mL (≈ 2.11 µM); in the test on HEp-2 [7], 1 µg/mL (≈ 3.65 µM); in test [9] it was 1.5 µg/mL (≈ 5.47 µM). Further, the MIC in [11] was 3 µg/mL (≈ 10.9 µM). The Control in the test with Vero [2] turned out to be 71%; in the test on HEp-2 [3], 60%; in the test with Vero [8] it was 94%; with HEp-2 [10] it was 86%; in the test with Vero [12], 97%; with HEp-2 [13], 97%.
With `O=c1[nH]c(=O)n([C@@H]2O[C@H](CO)[C@@H](O)[C@@H]2F)cc1CCCl`, the MIC in the test on Vero [1] was 0.3 µg/mL (≈ 0.972 µM); against HEp-2 [4], 0.1 µg/mL (≈ 0.324 µM); against Vero [5], 10 µg/mL (≈ 32.4 µM); in test [6], 0.3 µg/mL (≈ 0.972 µM); with HEp-2 [7], 1 µg/mL (≈ 3.24 µM); in test [9], 2 µg/mL (≈ 6.48 µM). This molecule also had an MIC in test [11] of 0.1 µg/mL (≈ 0.324 µM). For the same molecule, the Control worked out at 63% in the test on Vero [2]; 68% in the test with HEp-2 [3]; 75% in the test on Vero [8]; 107% in the test on HEp-2 [10]; 74% in the test with Vero [12]; 116% with HEp-2 [13].
With `NC1=NC(=O)C2N=CN(COCCO)C2=N1` (stereo not drawn), the MIC was determined as 0.003 µg/mL (≈ 0.0133 µM) against Vero [1]; 1 µg/mL (≈ 4.44 µM) in the test with HEp-2 [4]; 1 µg/mL (≈ 4.44 µM) against Vero [5]; 0.06 µg/mL (≈ 0.266 µM) in test [6]; 3 µg/mL (≈ 13.3 µM) in the test on HEp-2 [7]; 0.04 µg/mL (≈ 0.178 µM) in test [9]. In addition, the Control in the test with Vero [2] stood at 56%; with HEp-2 [3] it was 41%; in the test on Vero [8], 77%; with HEp-2 [10], 78%; with Vero [12], 73%; in the test with HEp-2 [13], 89%.
`Nc1nc(=O)n([C@@H]2O[C@H](CO)[C@@H](O)[C@H]2F)cc1I`: the MIC with Vero [1] was 0.01 µg/mL (≈ 0.0269 µM); with HEp-2 [4], 0.01 µg/mL (≈ 0.0269 µM); against Vero [5] it was 0.1 µg/mL (≈ 0.269 µM); in test [6], 0.02 µg/mL (≈ 0.0539 µM); in the test with HEp-2 [7], 0.03 µg/mL (≈ 0.0808 µM); in test [9], 0.03 µg/mL (≈ 0.0808 µM). The MIC in test [11] is 0.01 µg/mL (≈ 0.0269 µM). For the same molecule, the Control is listed as 24% in the test with Vero [2]; 13% in the test on HEp-2 [3]; 68% in the test on Vero [8]; 32% in the test on HEp-2 [10]; 43% with Vero [12]; 64% with HEp-2 [13].
For `O=c1[nH]c(=O)n([C@H]2C[C@H](O)[C@@H](CO)O2)cc1CCCl`, the MIC was determined as 0.01 µg/mL (≈ 0.0344 µM) against Vero [1]; 0.03 µg/mL (≈ 0.103 µM) against HEp-2 [4]; 30 µg/mL (≈ 103 µM) in the test with Vero [5]; 0.14 µg/mL (≈ 0.482 µM) in [6]; 3 µg/mL (≈ 10.3 µM) against HEp-2 [7]; 2.1 µg/mL (≈ 7.22 µM) in test [9]. Besides, the MIC in [11] turned out to be 0.01 µg/mL (≈ 0.0344 µM). Besides, the Control in the test on Vero [2] was determined as 82%; in the test on HEp-2 [3], 86%; in the test with Vero [8] it was 84%; in the test on HEp-2 [10] it was 99%; in the test on Vero [12] it was 91%; with HEp-2 [13], 104%.
Regarding `Cc1cn([C@@H]2O[C@H](CO)[C@@H](O)[C@@H]2F)c(=O)[nH]c1=O` [5-METHYL-2'-FLUOROARAURACIL], the MIC in the test on Vero [1] was 0.03 µg/mL (≈ 0.115 µM); in the test on HEp-2 [4], 0.3 µg/mL (≈ 1.15 µM); against Vero [5], 0.3 µg/mL (≈ 1.15 µM); in [6], 0.04 µg/mL (≈ 0.154 µM); with HEp-2 [7], 0.1 µg/mL (≈ 0.384 µM); in [9], 0.02 µg/mL (≈ 0.0769 µM). This molecule registered an MIC in [11] of 0.001 µg/mL (≈ 0.00384 µM). Also, the Control in the test with Vero [2] stood at 0%; with HEp-2 [3], 0%; in the test on Vero [8] it was 7%; in the test with HEp-2 [10] it was 3%; in the test on Vero [12] it was 6%; with HEp-2 [13], 36%.
Turning to `O=c1[nH]c(=O)n([C@@H]2O[C@H](CO)[C@@H](O)[C@@H]2F)cc1I` [FIALURIDINE], the MIC in the test on Vero [1] was 0.01 µg/mL (≈ 0.0269 µM); with HEp-2 [4] it was 0.01 µg/mL (≈ 0.0269 µM); in the test with Vero [5] it was 0.1 µg/mL (≈ 0.269 µM); in test [6], 0.02 µg/mL (≈ 0.0538 µM); against HEp-2 [7] it was 0.1 µg/mL (≈ 0.269 µM); in [9], 0.02 µg/mL (≈ 0.0538 µM). Moreover, the MIC in test [11] worked out at 0.003 µg/mL (≈ 0.00806 µM). In addition, the Control in the test with Vero [2] turned out to be 0%; in the test with HEp-2 [3], 0%; with Vero [8], 37%; in the test with HEp-2 [10], 13%; with Vero [12], 6%; in the test with HEp-2 [13], 49%.
Take `O=c1[nH]c(=O)n(C2O[C@H](CO)[C@@H](O)[C@@H]2O)cc1CCCl` (stereo partly drawn): the MIC against Vero [1] is 30 µg/mL (≈ 97.8 µM); in the test on HEp-2 [4] it was 30 µg/mL (≈ 97.8 µM); against Vero [5], 100 µg/mL (≈ 326 µM); in the test with HEp-2 [7], 100 µg/mL (≈ 326 µM).
On to `O=c1[nH]c(=O)n([C@H]2C[C@H](O)[C@@H](CO)O2)cc1/C=C/Br` [BRIVUDINE], for which the MIC with Vero [1] was found to be 0.001 µg/mL (≈ 0.003 µM); against HEp-2 [4], 0.01 µg/mL (≈ 0.03 µM); against Vero [5], 30 µg/mL (≈ 90.1 µM); in test [6] it was 0.007 µg/mL (≈ 0.021 µM); against HEp-2 [7], 3 µg/mL (≈ 9.01 µM); in [9], 2.3 µg/mL (≈ 6.9 µM). In addition, the MIC in test [11] was determined as 0.001 µg/mL (≈ 0.003 µM). In addition, the Control in the test with Vero [2] is 55%; in the test with HEp-2 [3], 31%; in the test on Vero [8] it was 74%; in the test with HEp-2 [10], 68%; in the test on Vero [12], 71%; with HEp-2 [13] it was 79%.
Consider `O=c1[nH]c(=O)n([C@@H]2O[C@H](CO)[C@@H](O)[C@@H]2F)cc1CCF`, for which the MIC against Vero [1] was found to be 0.03 µg/mL (≈ 0.103 µM); against HEp-2 [4], 0.03 µg/mL (≈ 0.103 µM); against Vero [5], 0.3 µg/mL (≈ 1.03 µM); in test [6], 0.2 µg/mL (≈ 0.684 µM); in the test on HEp-2 [7] it was 0.1 µg/mL (≈ 0.342 µM); in test [9], 0.2 µg/mL (≈ 0.684 µM). Also, the MIC in [11] came out at 0.03 µg/mL (≈ 0.103 µM). The Control with Vero [2] is 90%; in the test on HEp-2 [3], 72%; in the test with Vero [8], 98%; in the test on HEp-2 [10], 105%; in the test with Vero [12], 87%; in the test with HEp-2 [13], 113%.
On to `O=c1[nH]c(=O)n([C@H]2C[C@H](O)[C@@H](CO)O2)cc1I` [IDOXURIDINE], for which the MIC was found to be 0.1 µg/mL (≈ 0.282 µM) with Vero [1]; 0.3 µg/mL (≈ 0.847 µM) with HEp-2 [4]; 1 µg/mL (≈ 2.82 µM) in the test on Vero [5]; 0.2 µg/mL (≈ 0.565 µM) in test [6]; 0.3 µg/mL (≈ 0.847 µM) against HEp-2 [7]; 0.91 µg/mL (≈ 2.57 µM) in test [9]. The molecule also yielded an MIC in [11] of 10 µg/mL (≈ 28.2 µM). For the same molecule, the Control is listed as 16% with Vero [2]; 0% in the test with HEp-2 [3]; 61% with Vero [8]; 20% with HEp-2 [10]; 34% in the test with Vero [12]; 61% in the test with HEp-2 [13].
